Assay [1] addresses T1, 5-hydroxytryptamine receptor 1A (Rattus norvegicus, UniProt P19327).
T1 sequence (P19327 whole entry): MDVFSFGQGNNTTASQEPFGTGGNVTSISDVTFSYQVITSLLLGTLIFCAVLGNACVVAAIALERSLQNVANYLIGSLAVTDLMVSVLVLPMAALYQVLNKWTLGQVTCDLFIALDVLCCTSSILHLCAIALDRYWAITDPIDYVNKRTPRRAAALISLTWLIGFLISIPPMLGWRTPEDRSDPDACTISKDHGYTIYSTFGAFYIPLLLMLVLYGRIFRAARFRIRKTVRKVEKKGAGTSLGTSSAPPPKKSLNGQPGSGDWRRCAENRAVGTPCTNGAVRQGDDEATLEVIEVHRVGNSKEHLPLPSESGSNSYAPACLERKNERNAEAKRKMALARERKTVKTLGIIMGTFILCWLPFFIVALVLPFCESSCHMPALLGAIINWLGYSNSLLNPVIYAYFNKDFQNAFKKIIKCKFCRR
The assay can be described thus: Binding affinity towards 5-hydroxytryptamine 1A receptor using [3H]8-OH-DPAT as radioligand in competitive binding assay. An outline of the steps:
(§1)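 Rat anterior cortex membranes, pelleted and preincubated 30 min at 37 °C in 50 mM Tris-HCl pH 7.7, 4 mM CaCl2, 10 μM pargyline. Label [3H]8-OH-DPAT, 800 pM final; nonspecific binding with 10 μM spiroxatrine. Ki derived from IC50 by Cheng-Prusoff; mean with SEM range.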

Assay [2] has as its target T2, D(2) dopamine receptor (Rattus norvegicus, UniProt P61169). The experiment in a line: Concentration required to inhibit 50% dopamine receptor D2 in a cell free homogenate of intermediate lobe of pituitary gland. It is filed as functional.
Assay [3] addresses T2, D(2) dopamine receptor. The experiment in a line: Binding affinity using [3H]-spiperone radioligand competitive binding assay against dopamine receptor D2. An outline of the steps:
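Rat striatal membranes in Tris pH 7.4 buffer with salts and ascorbate. [3H]spiperone at 300 pM final; nonspecific binding with 10 μM YM-09151-2. Incubated 20 min at 37 °C, then filtered. Ki derived from IC50 by Cheng-Prusoff.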

The subject of assay [4] is Rattus norvegicus. The assay can be described thus: Rat rotation experiments were conducted to evaluate rational behavior of the rats by administering at a dose of 20 umol/kg oral. It is filed as functional. In outline: (§2)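 Rats with unilateral 6-hydroxydopamine lesions of the nigrostriatal bundle. Compound given subcutaneously or orally at the stated dose. Net contralateral rotations counted over 2 h after dosing and reported as mean ± SEM; negative values indicate ipsilateral turning.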

In assay [5] the test system is Rattus norvegicus. The assay can be described thus: Rat rotation experiments were conducted to evaluate rational behavior of the rats by administering at a dose of 4.1 umol/kg subcutaneously. Type of assay: functional. In outline: as §2
Assay [6] relates to Rattus norvegicus. The assay can be described thus: Rat rotation experiments were conducted to evaluate rational behavior of the rats by administering at a dose of 40 umol/kg oral. Type of assay: functional. In outline:
as §2

For assay [7], the system named is Rattus norvegicus. The assay can be described thus: Rat rotation experiments were conducted to evaluate rational behavior of the rats by administering at a dose of 0.41 umol/Kg subcutaneously. Type of assay: functional. In outline:
as §2

Assay [8] has as its system Rattus norvegicus. The experiment in a line: Rat rotation experiments were conducted to evaluate rational behavior of the rats by administering at a dose of 1.0 umol/kg subcutaneously. It is filed as functional. An outline of the steps:
as §2

Assay [9] concerns Rattus norvegicus. The assay can be described thus: (§3) Rat rotation experiments were conducted to evaluate rational behavior of the rats by administering at a dose of […] subcutaneously. Type of assay: functional.
Assay [10] has as its target Beta-1 adrenergic receptor (Rattus norvegicus, UniProt P18090). The assay can be described thus: Binding affinity towards beta-1 adrenergic receptor using [3H]iodocyanopindolol as radioligand in competitive binding assay. The note with it: in the assay text read “[125I]iodocyanopindolol” for “[3H]iodocyanopindolol”. In outline: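 β-adrenergic sites in rat striatal membranes. Label [125I]iodocyanopindolol at 50 pM final; nonspecific binding with 10 μM propranolol. Incubated 1 h at 37 °C, then filtered. Ki via Cheng-Prusoff.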

A short description of assay [11]: Intrinsic activity relative to dopamine at D-2 receptor. Type of assay: functional.
Assay [12] deals with T1, 5-hydroxytryptamine receptor 1A. The assay can be described thus: Binding affinity was evaluated by using [3H]8-OH-DPAT radioligand by using competitive binding assay on 5-hydroxytryptamine 1A receptor. In outline:
as §1

For assay [13], the target named is T3, D(1A) dopamine receptor (Rattus norvegicus, UniProt P18901). The experiment in a line: Binding affinity using [125 I] SCH 23982 radioligand competitive binding assay on dopamine receptor D1.
Assay [14] concerns the target T3, D(1A) dopamine receptor. The assay can be described thus: Inhibition of Dopamine receptor D1 activity by functional cyclase assay using cell free homogenate of rat striatum. It is filed as tissue-based. An outline of the steps:
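Adenylate cyclase stimulation in cell-free homogenate of rat striatum. EC50 is the concentration giving half-maximal stimulation of cAMP production.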

The test system of assay [15] is Rattus norvegicus. The experiment in a line: (§4) Rat rotation experiments were conducted to evaluate rational behavior of the rats by administering at a dose of […] oral. Type of assay: functional.
Assay [16] concerns Rattus norvegicus. The assay is described as §3. It is filed as functional. This is another data set of the same source.
Assay [17] concerns Rattus norvegicus. Described as §4. It is filed as functional. This is another data set of the same source.
The test system of assay [18] is Rattus norvegicus. The description is as §4. It is filed as functional. The source holds these as a separate data set.
Assay [19] concerns Rattus norvegicus. The description is as §3. It is filed as functional. This is another data set of the same source.
Assay [20] deals with Rattus norvegicus. The assay is described as §3. Type of assay: functional. The source holds these as a separate data set.
The test system of assay [21] is Rattus norvegicus. The assay can be described thus: Rat rotation experiments were conducted to evaluate rational behavior of the rats by administering at a dose of 20.0 umol/Kg subcutaneously. It is filed as functional. An outline of the steps: as §2
Assay [22] relates to Rattus norvegicus. The assay can be described thus: Rat rotation experiments were conducted to evaluate rational behavior of the rats by administering at a dose of 2.0 umol/kg subcutaneously. It is filed as functional. In outline:
as §2

The test system of assay [23] is Rattus norvegicus. The experiment in a line: Rat rotation experiments were conducted to evaluate rational behavior of the rats by administering at a dose of 0.2 umol/kg subcutaneously. It is filed as functional. An outline of the steps:
as §2

Broadly, the pKi is the negative decadic logarithm of the Ki, by convention in mol/L. A low value points to a large Ki. The pEC50 is the negative decadic logarithm of the EC50, by convention in mol/L.

Structures are written as SMILES. pEC50, pKi: −log10 of the molar value.

Beta-1 adrenergic receptor, sequence (P18090 whole entry): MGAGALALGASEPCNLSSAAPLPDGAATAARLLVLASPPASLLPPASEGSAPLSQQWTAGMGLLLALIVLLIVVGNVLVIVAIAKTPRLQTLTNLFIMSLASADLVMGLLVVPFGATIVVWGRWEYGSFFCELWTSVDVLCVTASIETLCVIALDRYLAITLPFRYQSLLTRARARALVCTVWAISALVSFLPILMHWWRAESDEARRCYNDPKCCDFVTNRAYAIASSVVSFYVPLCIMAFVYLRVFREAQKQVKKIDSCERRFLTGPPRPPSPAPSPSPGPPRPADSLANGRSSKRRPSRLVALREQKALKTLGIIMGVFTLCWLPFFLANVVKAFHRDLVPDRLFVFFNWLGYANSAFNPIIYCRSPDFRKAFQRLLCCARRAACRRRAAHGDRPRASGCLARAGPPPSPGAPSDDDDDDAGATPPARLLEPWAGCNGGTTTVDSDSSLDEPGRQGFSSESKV
T3 sequence (P18901 whole entry): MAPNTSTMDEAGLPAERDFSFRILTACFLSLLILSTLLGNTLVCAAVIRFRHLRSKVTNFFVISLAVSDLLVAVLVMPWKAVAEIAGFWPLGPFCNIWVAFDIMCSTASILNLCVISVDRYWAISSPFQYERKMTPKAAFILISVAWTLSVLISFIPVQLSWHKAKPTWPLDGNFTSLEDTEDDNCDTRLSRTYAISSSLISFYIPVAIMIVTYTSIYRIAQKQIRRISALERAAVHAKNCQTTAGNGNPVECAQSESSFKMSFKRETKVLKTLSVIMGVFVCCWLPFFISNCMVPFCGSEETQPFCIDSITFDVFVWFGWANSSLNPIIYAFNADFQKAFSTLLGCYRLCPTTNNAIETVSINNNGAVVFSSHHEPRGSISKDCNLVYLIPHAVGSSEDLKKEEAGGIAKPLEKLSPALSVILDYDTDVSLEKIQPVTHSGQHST
T2 sequence (P61169 whole entry): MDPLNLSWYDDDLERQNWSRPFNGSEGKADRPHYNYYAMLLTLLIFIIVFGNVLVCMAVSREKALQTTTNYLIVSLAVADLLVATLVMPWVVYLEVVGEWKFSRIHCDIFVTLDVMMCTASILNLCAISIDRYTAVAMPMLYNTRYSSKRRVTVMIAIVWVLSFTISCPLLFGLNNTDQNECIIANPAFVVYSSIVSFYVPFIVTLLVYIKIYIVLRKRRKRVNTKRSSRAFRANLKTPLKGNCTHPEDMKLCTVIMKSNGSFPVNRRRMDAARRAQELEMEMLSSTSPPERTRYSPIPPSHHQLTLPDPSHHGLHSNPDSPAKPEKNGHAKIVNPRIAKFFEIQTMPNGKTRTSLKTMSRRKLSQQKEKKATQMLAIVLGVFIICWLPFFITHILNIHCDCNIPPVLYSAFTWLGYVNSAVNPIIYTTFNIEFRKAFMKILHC

Consider `NC[C@@H]1OC(c2ccccc2)Cc2c1ccc(O)c2O` (some centres undefined), for which the pKi in [1] is 4.74; on D(2) dopamine receptor [3], 6.11; in assay [10], < 5.00. On D(2) dopamine receptor [2], this compound had a pEC50 of 5.41. For the same compound, the Activity turned out to be 326 in the assay with Rattus norvegicus [4]; 1554 in the assay with Rattus norvegicus [5]; 1066 in the assay with Rattus norvegicus [6]; 192 in the assay with Rattus norvegicus [7]; 53 in the assay on Rattus norvegicus [8]; 895 in the assay on Rattus norvegicus [9]. Also, the Intrinsic activity in assay [11] came out at 101%.

Turning to `CC(C)(C)C1Cc2c(ccc(O)c2O)[C@H](CN)O1` (some centres undefined), the pKi is < 4.70 in [12], 7.50 on D(1A) dopamine receptor [13], 5.09 on D(2) dopamine receptor [3] and < 5.00 in [10]. Moreover, the pEC50 at D(2) dopamine receptor [2] is < 5.00; on D(1A) dopamine receptor [14], 7.28. Also, the Activity with Rattus norvegicus [15] worked out at 932; in the assay on Rattus norvegicus [16], 661; with Rattus norvegicus [9], 354; in the assay on Rattus norvegicus [17] it was 176; in the assay on Rattus norvegicus [18] it was 689; in the assay with Rattus norvegicus [19] it was 671.

Regarding `C=CCNC[C@@H]1OC(C2CCCCC2)Cc2c1ccc(O)c2O` (some centres undefined), the values for the pKi (in [1]; at D(1A) dopamine receptor [13]; in assay [10]) were < 4.70, 5.81 and < 5.00, respectively. At D(1A) dopamine receptor [14], this compound had a pEC50 of 7.52. In addition, the values for the Activity in the assay with Rattus norvegicus [9] and in the assay with Rattus norvegicus [20] were 667 and 1056, respectively.

`NC[C@@H]1OC(C2CCCCC2)Cc2c1ccc(O)c2O` (some centres undefined): the pKi in [1] is < 4.70; on D(1A) dopamine receptor [13], 8.27; at D(2) dopamine receptor [3], 5.95; in assay [10], < 5.00. Moreover, the pEC50 on D(2) dopamine receptor [2] was 5.15; at D(1A) dopamine receptor [14], 8.77. Also, the Intrinsic activity in assay [11] is 85%.

Consider `NC[C@H]1O[C@@H](c2ccccc2)Cc2c1ccc(O)c2O`, for which the pKi in [1] was < 4.70; on D(2) dopamine receptor [3], 5.34; in assay [10], < 5.00. This compound showed a pEC50 at D(2) dopamine receptor [2] of 5.55. Also, the Activity in the assay on Rattus norvegicus [21] is given as -24; in the assay on Rattus norvegicus [22] it was -22. In addition, in assay [11], the Intrinsic activity worked out at 96%.

Consider `NC[C@@H]1O[C@H](c2ccccc2)Cc2c1ccc(O)c2O`, for which the results for the pKi in assay [1] and in assay [10] were 5.59 and < 5.00, respectively. Moreover, the Activity with Rattus norvegicus [8] was found to be 1113; in the assay on Rattus norvegicus [22] it was 1525; with Rattus norvegicus [23], 348. Further, the Intrinsic activity in [11] amounted to 98%.
